Results as given in ChEMBL document CHEMBL2150985, “Synthesis and antioxidant activity of 1,3,4-oxadiazole tagged thieno[2,3-d]pyrimidine derivatives” (Eur J Med Chem, 2012).
Values after ≈ are worked out from the molar mass of the structure shown.

How the values were obtained:
Assay type in all cases: functional
[1] = test system: Radical scavenging activity; experiment: Antioxidant activity assessed as inhibition of DPPH free radical production at 25 ug/mL after 30 mins by spectrophotometric analysis relative to control
Method in brief: (§1)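 Test compound in methanol added to 0.004% (w/v) methanolic DPPH at a 1:4 volume ratio. Incubated 30 min at room temperature. Absorbance read against blank at 517 nm.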

[2] = test system: Radical scavenging activity; experiment: Antioxidant activity assessed as inhibition of DPPH free radical production at 50 ug/mL after 30 mins by spectrophotometric analysis relative to control; method in brief: as §1
[3] = test system: Radical scavenging activity; experiment: Antioxidant activity assessed as inhibition of DPPH free radical production at 75 ug/mL after 30 mins by spectrophotometric analysis relative to control; method in brief: as §1
[4] = test system: Radical scavenging activity; experiment: Antioxidant activity assessed as inhibition of DPPH free radical production at 100 ug/mL after 30 mins by spectrophotometric analysis relative to control; method in brief: as §1
[5] = test system: Radical scavenging activity; experiment: Antioxidant activity assessed as inhibition of DPPH free radical production after 30 mins by spectrophotometric analysis; method in brief: as §1
[6] = Antioxidant activity assessed as inhibition of nitric oxide free radical production at 25 ug/mL after 150 mins by Griess method relative to control
Method in brief: (§2)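 NO generated from sodium nitroprusside (10 mM) in 0.2 M phosphate buffered saline, pH 7.4, with compound at […]. Incubated 150 min at 25 °C. An aliquot was mixed 1:1 with Griess reagent (1% sulfanilamide, 2% H3PO4, 0.1% naphthylethylenediamine dihydrochloride).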

[7] = Antioxidant activity assessed as inhibition of nitric oxide free radical production at 50 ug/mL after 150 mins by Griess method relative to control; method in brief: as §2
[8] = Antioxidant activity assessed as inhibition of nitric oxide free radical production at 75 ug/mL after 150 mins by Griess method relative to control; method in brief: as §2
[9] = Antioxidant activity assessed as inhibition of nitric oxide free radical production at 100 ug/mL after 150 mins by Griess method relative to control; method in brief: as §2
[10] = Antioxidant activity assessed as inhibition of nitric oxide free radical production after 150 mins by Griess method; method in brief: as §2
[11] = Antioxidant activity assessed as inhibition of H2O2 radical scavenging activity at 25 ug/mL by spectrophotometric analysis relative to control
Method in brief: (§3)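 H2O2 (40 mM) prepared in phosphate buffer, pH 7.4. Compounds at […] in phosphate buffer were added to the H2O2 solution. Absorbance of the mixture was read at 230 nm, and percent H2O2 scavenging was calculated.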

[12] = Antioxidant activity assessed as inhibition of H2O2 radical scavenging activity at 50 ug/mL by spectrophotometric analysis relative to control; method in brief: as §3
[13] = Antioxidant activity assessed as inhibition of H2O2 radical scavenging activity at 75 ug/mL by spectrophotometric analysis relative to control; method in brief: as §3
[14] = Antioxidant activity assessed as inhibition of H2O2 radical scavenging activity at 100 ug/mL by spectrophotometric analysis relative to control; method in brief: as §3
[15] = Antioxidant activity assessed as inhibition of H2O2 radical scavenging activity by spectrophotometric analysis; method in brief: as §3

IC50 [5]	IC50 [10]	IC50 [15]	SMILES	inhibition [1]	inhibition [2]	inhibition [3]	inhibition [4]	inhibition [6]	inhibition [7]	inhibition [8]	inhibition [9]	inhibition [11]	inhibition [12]	inhibition [13]	inhibition [14]
25.69 µg/mL (≈ 53.2 µM)	23.3 µg/mL (≈ 48.3 µM)	27.76 µg/mL (≈ 57.5 µM)	Cc1c(-c2nnc(-c3ccc([N+](=O)[O-])cc3)o2)sc2ncnc(Nc3ccc(F)c(Cl)c3)c12	48.6%	52.9%	56.6%	61.9%	53.6%	56.5%	60%	64.3%	45%	47.4%	50.4%	53.6%
20.92 µg/mL (≈ 46.7 µM)	20.14 µg/mL (≈ 44.9 µM)	23.54 µg/mL (≈ 52.5 µM)	Cc1c(-c2nnc(-c3ccc([N+](=O)[O-])cc3)o2)sc2ncnc(Nc3ccc(F)cc3)c12	59.7%	64.5%	68.9%	72.2%	62%	66.8%	70.9%	73.9%	53.1%	56.6%	60%	64.2%
19.34 µg/mL (≈ 41.5 µM)	19.66 µg/mL (≈ 42.2 µM)	22.98 µg/mL (≈ 49.3 µM)	Cc1c(-c2nnc(-c3ccc([N+](=O)[O-])cc3)o2)sc2ncnc(Nc3ccc(F)cc3F)c12	64.6%	69.5%	73.9%	77.8%	63.6%	71.4%	76.2%	79%	54.4%	58.1%	62.8%	66.2%
19.31 µg/mL (≈ 42.5 µM)	18.27 µg/mL (≈ 40.2 µM)	21.22 µg/mL (≈ 46.7 µM)	Cc1c(-c2nnc(-c3ccc(Cl)cc3)o2)sc2ncnc(Nc3ccc(Cl)cc3)c12	64.7%	68.4%	73.8%	77.5%	68.4%	70.6%	74.2%	79.4%	58.3%	62.3%	65.7%	69.8%
16.35 µg/mL (≈ 35.9 µM)	15.98 µg/mL (≈ 35.1 µM)	18.26 µg/mL (≈ 40.1 µM)	Cc1c(-c2nnc(-c3ccc(Cl)cc3)o2)sc2ncnc(Nc3ccc(F)cc3F)c12	76.4%	79.7%	83.3%	85.8%	78.2%	83.3%	84.6%	86.2%	68.4%	71.7%	74.5%	79.7%
19.57 µg/mL (≈ 41.4 µM)	19.41 µg/mL (≈ 41.1 µM)	20.18 µg/mL (≈ 42.7 µM)	Cc1c(-c2nnc(-c3ccc(Cl)cc3)o2)sc2ncnc(Nc3ccc(F)c(Cl)c3)c12	63.9%	67.9%	71.5%	76.6%	64.4%	69.2%	74.7%	79.5%	61.9%	64.5%	68.2%	71.9%
17.25 µg/mL (≈ 42.8 µM)	17.1 µg/mL (≈ 42.4 µM)	18.85 µg/mL (≈ 46.7 µM)	Cc1c(-c2nnc(-c3ccccc3)o2)sc2ncnc(Nc3ccc(F)cc3)c12	72.5%	75.8%	78.4%	83.1%	73.1%	78.1%	82.4%	84.9%	66.3%	69.5%	71.7%	74.2%
17.7 µg/mL (≈ 40.4 µM)	17.39 µg/mL (≈ 39.7 µM)	19.49 µg/mL (≈ 44.5 µM)	Cc1c(-c2nnc(-c3ccc(Cl)cc3)o2)sc2ncnc(Nc3ccc(F)cc3)c12	70.6%	74.2%	77.8%	81.9%	71.8%	76.3%	79.7%	83.6%	64.1%	67.4%	69.8%	72.6%
18.03 µg/mL (≈ 42.9 µM)	17.54 µg/mL (≈ 41.8 µM)	20.47 µg/mL (≈ 48.8 µM)	Cc1c(-c2nnc(-c3ccccc3)o2)sc2ncnc(Nc3ccc(Cl)cc3)c12	69.3%	71.6%	76.8%	81.3%	71.3%	74.8%	77.1%	82.9%	61.1%	63.8%	68.2%	71.6%
18.25 µg/mL (≈ 41.7 µM)	17.14 µg/mL (≈ 39.1 µM)	20.74 µg/mL (≈ 47.4 µM)	Cc1c(-c2nnc(-c3ccccc3)o2)sc2ncnc(Nc3ccc(F)c(Cl)c3)c12	68.5%	72.8%	74.9%	79.2%	72.9%	74.1%	78.2%	82.4%	60.3%	63.5%	67.8%	70.9%
16.91 µg/mL (≈ 40.1 µM)	16.61 µg/mL (≈ 39.4 µM)	19.57 µg/mL (≈ 46.4 µM)	Cc1c(-c2nnc(-c3ccccc3)o2)sc2ncnc(Nc3ccc(F)cc3F)c12	73.9%	77.4%	79.6%	83.8%	75.2%	79.5%	82.6%	85.4%	63.9%	65.5%	69%	72.5%
23.7 µg/mL (≈ 51 µM)	20.49 µg/mL (≈ 44.1 µM)	24.33 µg/mL (≈ 52.3 µM)	Cc1c(-c2nnc(-c3ccc([N+](=O)[O-])cc3)o2)sc2ncnc(Nc3ccc(Cl)cc3)c12	52.7%	58.2%	61.4%	67.8%	61%	63.5%	67.6%	72.4%	51.4%	54%	58.1%	63.7%
15.11 µg/mL (≈ 85.8 µM)	14.75 µg/mL (≈ 83.7 µM)	16.35 µg/mL (≈ 92.8 µM)	O=C1O[C@H]([C@@H](O)CO)C(O)=C1O [ASCORBIC ACID]	82.7%	83.5%	85.5%	87.2%	84.7%	86%	88.3%	90.4%	76.4%	78.6%	82.4%	86.6%
